Shown are actives, neighbours in structure and some others; about 4.1% of the full set was active somewhere.
Kir21 inh: inhibitors of mouse Kir2.1 inward-rectifier potassium channel; HEK293-Kir2.1, FluxOR thallium flux fluorescence; active compounds read low; hit rate 0.85% among 310,000; AID 1672; P35561; B-score at 10 µM;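 active means fluorescence ratio B-score at or below minus 3 SD of library scores, with starting-brightness B-score within 2 SD, cut at about -4.2 in these data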;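 further: channel flux triggered by added potassium and thallium sulfate stimulus; B-score of peak minus minimum fluorescence over baseline after thallium stimulus; more negative B-score means stronger Kir2.1 block with less thallium influx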
MrgX1 ag: activates human MrgX1 receptor signaling. Q96LB2. MrgX1-HEK293 cells, Fluo-4 calcium fluorescence, agonist mode; active compounds read high. B-score at 10 µM. hit rate 0.44% among 310,000. AID 588627;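 active means calcium response B-score plate-corrected fluorescence ratio at least 3 library SD, with starting fluorescence B-score inside 5 SD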
Target sequence (Q96LB2 whole entry, looked up): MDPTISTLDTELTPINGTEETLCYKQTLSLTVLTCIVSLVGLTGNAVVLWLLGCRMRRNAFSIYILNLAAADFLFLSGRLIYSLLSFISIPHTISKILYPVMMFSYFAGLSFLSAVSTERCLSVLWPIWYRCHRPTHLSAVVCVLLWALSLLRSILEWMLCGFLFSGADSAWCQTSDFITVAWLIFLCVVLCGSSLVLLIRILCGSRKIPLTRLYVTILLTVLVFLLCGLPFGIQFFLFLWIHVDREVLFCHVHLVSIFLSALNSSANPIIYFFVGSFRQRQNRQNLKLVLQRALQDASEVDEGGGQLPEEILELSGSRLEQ
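Material: MrgX1-expressing HEK293 cells / Dosing: compound as first of three additions / Incubation: overnight seeding, then 1 h dark dye loading / Signal: Fluo-4 NW calcium fluorescence / Evaluation: B-scored fluorescence response ratio / Benchmarks: positive and negative control wells on each plate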
RGS4 inh: inhibitors of human RGS4; hit rate 0.45% among 310,000; HEK293 M3R/RGS4 inducible, Fluo-4 calcium flux; active compounds read high; triggered by carbachol at its EC20; B-score at 10 µM;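 active means B-score, a plate-corrected calcium signal, over three deviations above library mean, with baseline fluorescence within five deviations of library mean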;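 further: RGS4 expression induced by doxycycline in cells with stable M3 receptor; B-score is computed from the integrated fluorescence ratio over baseline after carbachol; higher B-score means a larger calcium signal and so more RGS4 inhibition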
Target sequence (P49798 whole entry, looked up): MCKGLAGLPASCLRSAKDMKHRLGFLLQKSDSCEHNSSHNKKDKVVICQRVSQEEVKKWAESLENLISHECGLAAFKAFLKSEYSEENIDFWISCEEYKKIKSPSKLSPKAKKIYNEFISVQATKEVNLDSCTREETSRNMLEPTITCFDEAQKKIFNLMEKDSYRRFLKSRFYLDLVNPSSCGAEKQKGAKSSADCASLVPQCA
MrgX1 antagonist: antagonists of human MrgX1 receptor. Q96LB2. MRGX1-HEK293 calcium flux, Fluo-4, BAM8-22 antagonism; active compounds read low. hit rate 1.3% among 310,000. B-score at 10 µM;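 active means calcium-response B-score plate-corrected more than 3 library SD below zero, starting fluorescence within 5 deviations, no agonist response on first addition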;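 further: peak minus trough fluorescence over baseline after final BAM8-22 challenge near maximal dose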
MrgX1 PAM: human MrgX1 positive allosteric modulation, primary screen; hit rate 0.63% among 310,000; Q96LB2; MrgX1-HEK293, Fluo-4 calcium flux, FDSS; active compounds read high; B-score at 10 µM; AID 588675;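 active means plate-corrected calcium response at least 3 library SD above typical, normal starting fluorescence, not activating the receptor alone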;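 further: compound read alongside a low EC10 to EC30 dose of BAM8-22 agonist; peak minus trough fluorescence over baseline measured at the second addition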
RGS4 pot: RGS4 potentiation or activation. HEK293 M3R/inducible RGS4, carbachol calcium flux Fluo4; active compounds read low. B-score at 10 µM. hit rate 0.92% among 310,000;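 active means B-score of the integrated calcium signal more than 4 SD below the library mean, with starting fluorescence not abnormally high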;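 further: negative B-score means reduced calcium response which marks RGS4 activation or potentiation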
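Assay system: Inducible-RGS4 HEK293 cells carrying M3 receptor | Schedule: Compound preincubation 20 min at room temperature before agonist | Signal: Kinetic calcium fluorescence imaging with Fluo4-AM dye, 2 µM | Read-out basis: B score from integrated fluorescence ratio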
RGS4 act valid: confirmation of RGS4 activators. shares compounds with RGS4 pot. HEK293 M3R/RGS4 inducible, carbachol calcium flux Fluo4. inhibition, % at 10 µM. hit rate 89% among 1,100. AID 602282;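 active means inhibition above 3 SD of the buffer control wells, cut at about 41% in these data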;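 further: signal is the integrated peak-minus-minimum Fluo4 fluorescence over baseline ratio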
RGS4 act ctr: counter-screen for RGS4 activators: effect in non-induced cells | hit rate 82% among 1,100 | HEK293 M3R non-induced RGS4, Fluo4 calcium flux; after carbachol challenge at its EC90 | inhibition, % at 10 µM | shares compounds with RGS4 pot;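 active means inhibition exceeding 3 SD of buffer-only control wells, cut at about 26% in these data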;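 further: percent drop in integrated peak-minus-baseline over baseline Fluo4 ratio after carbachol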
* = called active by the depositor; i = inactive; / = not tested or not shown.

SMILES	Kir21 inh	MrgX1 ag	RGS4 inh	MrgX1 antagonist	MrgX1 PAM	RGS4 pot	RGS4 act valid	RGS4 act ctr
CN1C2CCC1CC(OC(c1ccccc1)c1ccccc1)C2 (stereo unspecified)	-3.7	i	i	i	i	-8.8*	92*	91*
O=C(NCCc1cccs1)C1CC1	-0.34	i	i	i	i	i	/	/
COC(=O)c1cc2ccsc2n1Cc1cc(=O)n2ccccc2n1	-0.34	i	i	i	i	-10*	90*	63*
O=C1/C(=C/c2cccnc2)CCC/C1=C\c1cccnc1	/	i	/	i	i	/	/	/
Cc1noc(C)c1S(=O)(=O)N(CC(=O)NCc1ccc2c(c1)OCO2)c1ccc(C(C)C)cc1	-0.05	i	i	i	i	-8.3*	0	0
CN1C(=O)/C(=C2\SC(=S)N(C(CCC(=O)O)C(=O)O)C2=O)c2ccccc21 (stereo unspecified)	-0.09	i	i	i	i	i	/	/
COc1cc(C2C3=C(CC(C)(C)CC3=O)Nc3c2c(=O)[nH]c(=O)n3Cc2ccccc2)ccc1O (stereo unspecified)	-0.64	i	i	i	i	i	/	/
COc1cc(NC(=O)Nc2cccc(Cl)c2)c(OC)cc1NC(=O)CN1CCCCC1	-0.47	i	i	i	i	-11*	38*	0
CC1(C)CC(=O)C=C(NCc2cccc(C(F)(F)F)c2)C1	0.07	i	i	i	i	-8.7*	0	0
Cc1nc(SCC(=O)N2CCN(c3ccccc3)CC2)c2oc3ccccc3c2n1	0.86	i	i	i	i	-9.3*	80*	0
Cc1csc2c(N3CCN(C(=O)Nc4ccc(Cl)c(Cl)c4)CC3)ncnc12	3.2	i	i	i	i	i	/	/
O=C(CN1C(=O)c2cccc3cccc1c23)Nc1ccc(S(=O)(=O)Nc2nccs2)cc1	2.3	i	i	i	i	i	/	/
C=CCn1c(SCC(=O)Nc2sccc2C#N)nc2sc(C)c(C)c2c1=O	-0.88	i	i	i	i	i	/	/
CC1(c2ccccc2)CC(c2ccccc2)=Nc2ccccc2N1 (stereo unspecified)	-0.62	i	i	i	i	i	/	/
CC1CCCCN1C(=O)c1cc2nc(-c3ccccc3)cc(-c3ccccc3)n2n1 (stereo unspecified)	0.12	i	i	i	i	-7.9*	74*	0
Oc1cccc(/C=N/Nc2cccc3cccnc23)c1	1.1	/	i	/	/	i	/	/
Cc1c(-c2nc(N)nc(Nc3ccc(F)cc3)n2)oc2ccccc12	-0.4	i	i	i	i	i	/	/
COc1ccc(-c2nc(-c3ccc(O)cc3O)cs2)cc1OC	-1.2	/	i	/	/	-11*	78*	51*
CN(CC(=O)Nc1ccc(Cl)cc1)C(=O)c1cc(-c2cccs2)nn1-c1ccccc1	-0.7	i	i	i	i	-8.5*	88*	42*
CCOC(=O)N1CCC2(O)CCCCC2C1c1ccc(F)cc1 (stereo unspecified)	/	i	/	i	i	/	/	/
CCc1ccc([C@@H]2C[C@H]3CN(Cc4ccccc4OC)C(=O)[C@]34CCCN24)cc1	-0.09	i	i	i	i	-9.5*	79*	30*
CCN(CC(=O)Nc1ccccc1OC)C(=O)c1cc(-c2ccccc2)nn1-c1ccccc1	-0.35	i	i	i	i	-7.8*	92*	67*
CCCOc1ccc(C(=O)Nc2c[nH]c(=O)[nH]c2=O)cc1	0.26	i	i	i	i	i	/	/
N#Cc1c(N)n(-c2ccccc2)c(=O)c2cc([N+](=O)[O-])ccc12	0.02	i	i	i	i	i	/	/
Cc1cc(C)cc(C(=O)NCC(=O)NCCc2c[nH]c3ccccc23)c1	-0.2	i	i	i	i	i	/	/
SMILES	Kir21 inh	MrgX1 ag	RGS4 inh	MrgX1 antagonist	MrgX1 PAM	RGS4 pot	RGS4 act valid	RGS4 act ctr
COc1cc2nc(Nc3ccc(C)c(C)c3)nc(N)c2cc1OC	-4.7*	i	i	i	i	-10*	61*	0
Cc1cc(NC(=O)c2cnn3c(C(F)F)cc(-c4ccccc4)nc23)no1	-0.39	i	i	i	i	i	/	/
COc1ccc2c(C)cc(N3CCCCCC3)nc2c1	-0.88	i	i	i	i	-11*	92*	75*
COCc1ccc(CN2CCCC(CCC(=O)NCc3ccc(C)o3)C2)o1 (stereo unspecified)	2.5	i	i	i	i	i	/	/
CC(OC(=O)CCCN1C(=O)c2ccccc2C1=O)C(=O)Nc1ncc(Cl)cc1Cl (stereo unspecified)	2.5	i	i	i	i	i	/	/
CC(=O)N/C(=C/c1ccccc1)C(=O)NC(Cc1ccccc1)C(=O)O (stereo unspecified)	0.4	i	i	i	i	i	/	/
Cc1nccn1CC(O)Cn1c2ccccc2c2ccccc21 (stereo unspecified)	-1.1	i	i	i	i	-7.7*	86*	29*
CC(C)Cn1c(-c2ccc(F)cc2)n[nH]c1=S	-3.5	i	i	i	i	-8.5*	62*	84*
Cc1cc(NC(=O)c2cnn3c(C(F)(F)F)cc(-c4ccccc4)nc23)no1	2.1	i	i	i	i	-10*	94*	74*
COc1ccc(-c2csc3ncnc(N4CCN(Cc5ccccc5)CC4)c23)cc1	0.67	i	i	i	i	-7.7*	0	0
Cc1ccc(O)c(C(=O)c2cnc(/N=C(\N)N(C)C)nc2)c1	-2.4	i	i	i	i	-8.8*	90*	69*
Cc1ccc(N2CC(C(=O)OCC(=O)c3ccc[nH]3)CC2=O)cc1 (stereo unspecified)	-0.26	i	i	i	i	i	/	/
COC(=O)C1=C(C)N(Cc2ccco2)C(=O)N[C@@H]1c1cccc(C(F)(F)F)c1	-0.68	i	i	i	i	i	/	/
CN(C)C(C)(C)/C=C/C(O)(c1ccccc1)c1ccccc1	-0.14	i	i	i	i	-8.7*	88*	64*
COc1ccc(OS(=O)(=O)c2c(C)noc2C)cc1	-0.55	i	i	i	i	-9.3*	84*	41*
O=C(CSc1nc(-c2ccccc2Cl)ns1)c1ccc(Cl)cc1	-1.2	i	i	i	i	-8.2*	77*	41*

Bioassay records from PubChem BioAssay.
